The results in this text go back to ChEMBL document CHEMBL1156620, “Structure-activity relationship studies on a novel class of antiproliferative agents derived from Lavendustin A. Part I: Ring A modifications” (Bioorg Med Chem, 2008).

The test system of assay [1] is HaCaT. The assay is described as follows: Antiproliferative activity against human HaCaT cells after 3 days by sulforhodamine B assay. Type of assay: functional, cell-based. Conditions: 72 h. The method, boiled down:
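HaCaT keratinocytes kept in DMEM with 5% FCS, trypsinized and seeded at 4000 cells/0.2 mL/well in 96-well plates. Medium swapped after 24 h for fresh medium with graded compound concentrations. Proliferation read by sulforhodamine B colorimetry after 3 days. IC50 taken as the average of at least two independent measurements.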
(The SRB assay estimates cell density from bound dye.)

The subject of assay [2] is HaCaT. The assay is described as follows: Antimitotic activity against human HaCaT cells assessed as mitotic index at 3 uM after 20 hrs. It is filed as functional. The method, boiled down: (§1)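 HaCaT cells grown in DMEM with 5% FCS, seeded in chamber slides at 24000 cells/0.4 ml/well. After 24 h, medium replaced with fresh medium containing the stated compound concentration, then 20 h incubation. Cells fixed in 90% acetone for 5 min at room temperature. DNA stained with DAPI (0.5 μg/ml, 1 h, RT). Metaphase-arrested cells scored by fluorescence microscopy, at least 300 cells per concentration. Mitotic index = 100% × mitotic/total cells.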

Assay [3] relates to HaCaT. Briefly: Antimitotic activity against human HaCaT cells assessed as mitotic index at 2 uM after 20 hrs. Type of assay: functional. The method, boiled down: as §1
Assay [4] concerns HaCaT. The assay is described as follows: Antimitotic activity against human HaCaT cells assessed as mitotic index at 100 uM after 20 hrs. It is filed as functional. The method, boiled down:
as §1

Assay [5] has as its system HaCaT. The assay is described as follows: Antimitotic activity against human HaCaT cells assessed as mitotic index at 0.5 uM after 20 hrs. Type of assay: functional. The method, boiled down: as §1
Assay [6] relates to HaCaT. Briefly: Antimitotic activity against human HaCaT cells assessed as mitotic index at 10 uM after 20 hrs. Type of assay: functional. The method, boiled down:
as §1

The test system of assay [7] is HaCaT. The assay is described as follows: Antimitotic activity against human HaCaT cells assessed as mitotic index at 2.5 uM after 20 hrs. It is filed as functional. The method, boiled down:
as §1

The test system of assay [8] is HaCaT. The assay is described as follows: Antimitotic activity against human HaCaT cells assessed as mitotic index at 30 uM after 20 hrs. It is filed as functional. The method, boiled down:
as §1

For assay [9], the system named is HaCaT. Briefly: Antimitotic activity against human HaCaT cells assessed as mitotic index at 0.2 uM after 20 hrs. It is filed as functional. The method, boiled down:
as §1

In assay [10] the test system is HaCaT. The assay is described as follows: Antimitotic activity against human HaCaT cells assessed as mitotic index at 1.5 uM after 20 hrs. Type of assay: functional. The method, boiled down: as §1
Assay [11] deals with HaCaT. The assay is described as follows: Antimitotic activity against human HaCaT cells assessed as mitotic index at 20 uM after 20 hrs. Type of assay: functional. The method, boiled down: as §1
Assay [12] deals with HaCaT. The assay is described as follows: Antimitotic activity against human HaCaT cells assessed as mitotic index at 0.4 uM after 20 hrs. Type of assay: functional. The method, boiled down:
as §1

The next assay addresses Tubulin (Sus scrofa, UniProt P02554+P02550). The assay is described as follows: Inhibition of pig brain tubulin polymerization. The method, boiled down: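 Pig brain tubulin purified by three warm/cold assembly cycles in 1 M monosodium glutamate pH 6.6 with 1 mM GTP. Compound (DMSO, 4% v/v final) preincubated with tubulin 15 min at 30 °C in 0.8 M glutamate pH 6.6 without GTP. Samples then chilled, given GTP, and shifted from 0 °C to 30 °C. Turbidity read at 350 nm. IC50 is 50% inhibition of polymerization extent at 20 min, by linear interpolation.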

The target in another assay is Tubulin (Sus scrofa) (UniProt P02554+P02550). The assay is described as follows: Binding affinity to pig brain tubulin at 10 uM after 15 mins relative to control.
Assay [13] deals with HaCaT. The assay is described as follows: Antimitotic activity against human HaCaT cells assessed as mitotic index at 1 uM after 20 hrs. Type of assay: functional. The method, boiled down: as §1
The test system of assay [14] is HaCaT. The assay is described as follows: Antimitotic activity against human HaCaT cells assessed as mitotic index at 50 uM after 20 hrs. It is filed as functional. The method, boiled down:
as §1

Sequence of Tubulin (Sus scrofa) (P02550 whole entry, looked up): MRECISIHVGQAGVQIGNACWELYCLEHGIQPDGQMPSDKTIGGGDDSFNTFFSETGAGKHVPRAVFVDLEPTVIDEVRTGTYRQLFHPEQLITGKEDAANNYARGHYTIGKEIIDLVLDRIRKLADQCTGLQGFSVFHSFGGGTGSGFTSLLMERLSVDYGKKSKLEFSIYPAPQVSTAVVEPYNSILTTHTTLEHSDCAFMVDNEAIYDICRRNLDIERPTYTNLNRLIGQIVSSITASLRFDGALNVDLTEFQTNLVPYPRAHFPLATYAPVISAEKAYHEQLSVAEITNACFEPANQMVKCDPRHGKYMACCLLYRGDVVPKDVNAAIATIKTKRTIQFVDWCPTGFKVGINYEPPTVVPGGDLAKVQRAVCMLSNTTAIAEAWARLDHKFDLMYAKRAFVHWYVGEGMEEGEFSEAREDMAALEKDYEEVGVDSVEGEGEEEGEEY
Sequence of Tubulin (Sus scrofa) (P02554 whole entry, looked up): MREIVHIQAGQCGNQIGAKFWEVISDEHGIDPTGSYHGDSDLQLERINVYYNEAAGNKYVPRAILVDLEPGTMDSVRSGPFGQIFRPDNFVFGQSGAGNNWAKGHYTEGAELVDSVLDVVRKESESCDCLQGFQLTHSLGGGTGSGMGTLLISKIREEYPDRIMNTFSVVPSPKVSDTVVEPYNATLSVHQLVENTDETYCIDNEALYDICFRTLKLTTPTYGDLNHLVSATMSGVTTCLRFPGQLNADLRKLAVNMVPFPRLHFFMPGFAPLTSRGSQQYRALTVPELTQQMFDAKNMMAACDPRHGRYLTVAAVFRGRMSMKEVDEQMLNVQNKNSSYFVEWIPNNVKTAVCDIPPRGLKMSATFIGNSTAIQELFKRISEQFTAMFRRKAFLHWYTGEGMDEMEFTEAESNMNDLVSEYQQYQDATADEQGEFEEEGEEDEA

For `COC(=O)c1cc(CCc2cc(OC)ccc2N(C)C)ccc1O`, in the assay on HaCaT [1], the IC50 worked out at 650 nM. Also, the Activity in the assay on HaCaT [2] turned out to be 42%.

Consider `CCc1ccc(CC)c(CCc2ccc(O)c(C(=O)OC)c2)c1`, for which the Activity in the assay with HaCaT [3] was 30%. The same molecule registered an IC50 in the assay with HaCaT [1] of 650 nM.

Take `COC(=O)c1cc(CCc2ccc(OC)cc2OC)ccc1O`: in the assay with HaCaT [1], it took 19000 nM to reach half-maximal inhibition (IC50). Besides, in the assay on HaCaT [4], the Activity is recorded as 7.2%.

`CCOc1ccc(OCC)c(CCc2ccc(O)c(C(=O)OC)c2)c1`: in the assay on HaCaT [1], the IC50 came out at 380 nM. For the same molecule, in the assay on HaCaT [2], the Activity is given as 20%.

`CCOc1ccc(OC)c(CCc2ccc(O)c(C(=O)OC)c2)c1`: inhibition in the assay with HaCaT [1] was half-maximal at 540 nM (IC50). For the same molecule, the Activity in the assay on HaCaT [5] was 31%.

In the assay with HaCaT [1], `COC(=O)c1cc(CCc2cc(OC)c(OC)c(OC)c2)ccc1O` displayed an IC50 of 3500 nM. Moreover, the Activity with HaCaT [6] came out at 18%.

`COC(=O)c1cc(CCc2cc(OC)c(C(C)(C)C)cc2C(C)=O)ccc1O`: the IC50 in the assay with HaCaT [1] is 8200 nM. In addition, the Activity with HaCaT [4] was 4.4%.

The molecule `COC(=O)c1cc(CCc2cccc(OC)c2OC)ccc1O` had an IC50 with HaCaT [1] of 33000 nM. Besides, in the assay with HaCaT [4], the Activity was found to be 3.7%.

In turn, `COC(=O)c1cc(CCc2cc(N(C)C)ccc2OC)ccc1O` gave an IC50 with HaCaT [1] of 920 nM. Besides, the Activity with HaCaT [7] turned out to be 28%.

For `COC(=O)c1cc(CCc2ccccc2OC)ccc1O`, the IC50 with HaCaT [1] stood at 20000 nM. Further, in the assay on HaCaT [8], the Activity came out at 16%.

`CCOc1ccc(OC)cc1CCc1ccc(O)c(C(=O)OC)c1` yielded an IC50 in the assay on HaCaT [1] of 120 nM. Also, the Activity in the assay with HaCaT [9] was found to be 38%.

The molecule `COC(=O)c1cc(CCc2cc(OC)ccc2C(C)=O)ccc1O` gave an IC50 in the assay with HaCaT [1] of 41 nM. Also, the Activity with HaCaT [10] is recorded as 46%.

As to `COC(=O)c1cc(CCc2cc(OC)ccc2O)ccc1O`, the Activity in the assay with HaCaT [3] was 27%. Moreover, the IC50 with HaCaT [1] came to 1100 nM.

Turning to `COC(=O)c1cc(CCc2cc(O)ccc2OC)ccc1O`, the midpoint of inhibition in the assay with HaCaT [1], the IC50, lay at 8700 nM. Moreover, the Activity with HaCaT [11] is given as 57%.

With `COC(=O)c1cc(CCc2cc(C(C)=O)ccc2OC)ccc1O`, the Activity in the assay with HaCaT [3] came to 26%. In addition, the IC50 in the assay on HaCaT [1] came to 660 nM.

`COC(=O)c1cc(CCc2c(OC)cccc2OC)ccc1O`: the IC50 in the assay on HaCaT [1] is 110 nM. Moreover, in the assay on HaCaT [12], the Activity amounted to 24%.

Molecule `COC(=O)c1cc(CCc2cc(Cl)ccc2OC)ccc1O` displayed an IC50 in the assay with HaCaT [1] of 6900 nM. In the assay on HaCaT [8], the Activity stood at 27%.

For the molecule `COC(=O)c1cc(CCc2cc(OC)ccc2OC)ccc1O`, the figures for the IC50 in the assay on HaCaT [1] and at Tubulin were 47 nM and 1000 nM, respectively. Also, the Activity in the assay on HaCaT [9] turned out to be 36%; at Tubulin (Sus scrofa) it was 43%.

In the assay with HaCaT [1], `COC(=O)c1cc(CCc2cc(OC(C)=O)ccc2OC(C)=O)ccc1O` came in with an IC50 of 24000 nM.

Take `CCc1cccc(OC)c1CCc1ccc(O)c(C(=O)OC)c1`: the Activity with HaCaT [13] is given as 50%. Moreover, half-maximal inhibition in the assay on HaCaT [1] (IC50) required 200 nM.

`COC(=O)c1cc(CCc2cc(O)ccc2O)ccc1O` returned an IC50 with HaCaT [1] of 21000 nM. In the assay on HaCaT [14], the Activity was found to be 2.2%.

Turning to `COC(=O)c1cc(CCc2cc(OC)ccc2Br)ccc1O`, the Activity with HaCaT [13] is listed as 20%. In the assay on HaCaT [1], this molecule came in with an IC50 of 210 nM.

For the molecule `CCc1ccc(OC)c(CCc2ccc(O)c(C(=O)OC)c2)c1`, the Activity in the assay with HaCaT [13] was 44%. For the same molecule, the IC50 in the assay on HaCaT [1] came out at 430 nM.

The molecule `COC(=O)c1cc(CCc2c(OC)ccc(OC)c2OC)ccc1O` yielded an IC50 in the assay on HaCaT [1] of 3500 nM. Further, the Activity in the assay with HaCaT [6] is reported as 25%.

Regarding `COC(=O)c1cc(CCc2ccc3c(c2)OCO3)ccc1O`, the IC50 in the assay on HaCaT [1] turned out to be 36000 nM. Besides, the Activity with HaCaT [4] is 2.9%.

`CCc1ccc(OC)cc1CCc1ccc(O)c(C(=O)OC)c1` gave an IC50 with HaCaT [1] of 130 nM. Moreover, in the assay with HaCaT [12], the Activity was 47%.

In the assay with HaCaT [1], `COC(=O)c1cc(CCc2cccc(OC)c2)ccc1O` yielded an IC50 of 37000 nM. In addition, the Activity with HaCaT [4] was found to be 36%.

Consider `COC(=O)c1cc(CCc2cc(SC)ccc2OC)ccc1O`, for which the IC50 with HaCaT [1] was determined as 860 nM. Further, the Activity with HaCaT [7] was determined as 37%.

As usually defined, the IC50 is the point on the concentration scale where inhibition reaches its midpoint.
